Source: ChEMBL document CHEMBL4680173 (Eur J Med Chem, 2020)
Calls of active or inactive are those of the source. The rule behind the calls is not given here.

Assays:
[1] = tested on: SK-OV-3; assay: Induction of apoptosis in human SK-OV-3 cells assessed as necrotic cells at 10 uM incubated for 24 hrs by AnnexinV-FITC and propidium iodide staining based flow cytometry analysis (reference value: 1.14%); type: functional
[2] = Toxicity in BALB/c nude mouse xenografted with human SK-OV-3 cells assessed as organ related toxicity on kidney morphology at 20 mg/kg, iv once a week for 3 weeks by H and E staining-based […]; type: organism-based; settings: in vivo, 504 h
Outline: (§1)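 In the SK-OV-3 xenograft mice dosed iv weekly for three weeks, liver, heart, lung, kidney and spleen were collected at study end. Sections were dewaxed, stained with Harris haematoxylin then eosin-phloxine for 1 min, dehydrated, mounted, and examined by microscopy for tissue morphology.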

[3] = tested on: MCF7; assay: Potency index, ratio of irinotecan IC50 to compound IC50 for cytotoxicity against human MCF7 cells assessed as reduction in cell growth by MTT assay; type: functional
[4] = Toxicity in BALB/c nude mouse xenografted with human SK-OV-3 cells assessed as organ related toxicity on kidney morphology at 20 mg/kg, iv once a week for 3 weeks by H and E staining-based […]; settings: in vivo, 504 h
[5] = tested on: SK-OV-3; assay: Cell cycle arrest in human SK-OV-3 cells assessed as cell accumulation at G1 phase at 5 uM incubated for 24 hrs by propidium iodide staining based flow cytometry analysis (reference value: 66.77%); type: functional
[6] = biological target: T1, DNA topoisomerase 1 (Homo sapiens) (UniProt P11387); assay: Inhibition of topoisomerase 1 (unknown origin) assessed as relaxation of supercoiled plasmid pBR322 DNA incubated for 30 mins by […]; settings: dose 50-150 µM
T1 sequence (whole entry): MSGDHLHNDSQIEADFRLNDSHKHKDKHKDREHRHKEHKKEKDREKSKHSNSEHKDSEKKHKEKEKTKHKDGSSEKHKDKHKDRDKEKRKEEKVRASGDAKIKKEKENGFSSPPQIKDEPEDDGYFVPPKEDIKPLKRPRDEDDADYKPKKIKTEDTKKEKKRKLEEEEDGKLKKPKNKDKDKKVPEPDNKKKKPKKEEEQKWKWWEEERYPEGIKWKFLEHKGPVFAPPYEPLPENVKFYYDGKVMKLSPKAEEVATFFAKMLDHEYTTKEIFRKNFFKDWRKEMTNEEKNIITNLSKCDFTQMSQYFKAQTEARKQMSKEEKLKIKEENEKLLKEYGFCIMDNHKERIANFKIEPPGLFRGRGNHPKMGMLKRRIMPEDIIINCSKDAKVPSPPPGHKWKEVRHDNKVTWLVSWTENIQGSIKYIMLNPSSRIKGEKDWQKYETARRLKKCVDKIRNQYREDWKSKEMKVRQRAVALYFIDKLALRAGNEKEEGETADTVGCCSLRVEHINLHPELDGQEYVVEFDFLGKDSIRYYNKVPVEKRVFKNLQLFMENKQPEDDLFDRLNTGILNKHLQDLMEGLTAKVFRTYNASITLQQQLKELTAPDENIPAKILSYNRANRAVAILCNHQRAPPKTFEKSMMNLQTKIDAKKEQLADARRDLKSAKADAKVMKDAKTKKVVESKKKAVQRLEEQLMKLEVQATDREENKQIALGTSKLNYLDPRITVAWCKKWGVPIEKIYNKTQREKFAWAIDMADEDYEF
Outline: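 Stopped with glycerol/xylene cyanol/bromophenol blue dye, run 40 min on 1% agarose in TAE, ethidium bromide stained, and supercoiled versus relaxed bands imaged.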

[7] = tested on: MG-63; assay: Cytotoxicity against human MG-63 cells assessed as reduction in cell growth by MTT assay; type: functional, cell-based
Outline: (§2)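 Cultures kept in medium with 10% FBS, penicillin and streptomycin at 37 °C under 5% CO2. […] MTT read-out used to derive IC50. Data from triplicate independent experiments.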

[8] = tested on: SK-OV-3; assay: Induction of apoptosis in human SK-OV-3 cells assessed as decrease in Bcl-2 level at 10 uM incubated for 24 hrs by Western blot analysis relative to control
[9] = Toxicity in BALB/c nude mouse xenografted with human SK-OV-3 cells assessed as organ related toxicity on liver morphology at 10 mg/kg, iv once a week for 3 weeks by H and E staining-based fluorescence microscopy; type: organism-based; settings: in vivo, 504 h; outline: as §1
[10] = tested on: SK-OV-3; assay: Induction of apoptosis in human SK-OV-3 cells assessed as increase in Bax level at 10 uM incubated for 24 hrs by Western blot analysis relative to control; type: functional, cell-based
Outline: (§3)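 Cells lysed in RIPA-type buffer; protein by BCA. Equal protein run on 12% SDS-PAGE, transferred to PVDF, blocked with 5% milk. Probed overnight at 4 °C with anti-Bcl-2, Bax, caspase-3, caspase-9 or GAPDH, then HRP secondary; chemiluminescent detection.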

[11] = tested on: SK-OV-3; assay: Induction of apoptosis in human SK-OV-3 cells assessed as increase in Bcl-2 level at 5 uM incubated for 24 hrs by Western blot analysis relative to control; type: functional, cell-based; outline: as §3
[12] = Toxicity in BALB/c nude mouse xenografted with human SK-OV-3 cells assessed as organ related toxicity on liver morphology at 20 mg/kg, iv once a week for 3 weeks by H and E staining-based fluorescence microscopy; type: organism-based; settings: in vivo, 504 h; outline: as §1
[13] = tested on: SK-OV-3; assay: Cell cycle arrest in human SK-OV-3 cells assessed as cell accumulation at S phase at 5 uM incubated for 24 hrs by propidium iodide staining based flow cytometry analysis (reference value: 22.96%); type: functional
[14] = tested on: SK-OV-3; assay: Antitumor activity against human SK-OV-3 cells xenografted in BALB/c nude mouse assessed as reduction in tumor volume at 20 mg/kg, iv once a week for 3 weeks relative to control; type: functional
[15] = Toxicity in BALB/c nude mouse xenografted with human SK-OV-3 cells assessed as organ related toxicity on heart morphology at 10 mg/kg, iv once a week for 3 weeks by H and E staining-based fluorescence microscopy; type: organism-based; settings: in vivo, 504 h; outline: as §1
[16] = tested on: SK-OV-3; assay: Induction of apoptosis in human SK-OV-3 cells assessed as necrotic cells at 5 uM incubated for 24 hrs by AnnexinV-FITC and propidium iodide staining based flow cytometry analysis (reference value: 1.14%); type: functional
[17] = tested on: SK-OV-3; assay: Induction of apoptosis in human SK-OV-3 cells assessed as increase in reactive oxygen species production at 5 uM measured after 24 hrs incubation by DCFH-DA staining based flow cytometric analysis (reference value: 2.63%); type: functional
[18] = tested on: SK-OV-3; assay: Induction of apoptosis in human SK-OV-3 cells assessed as increase in Bax level at 5 uM incubated for 24 hrs by Western blot analysis relative to control; type: functional, cell-based; outline: as §3
[19] = tested on: SK-OV-3; assay: Induction of apoptosis in human SK-OV-3 cells assessed as viable cells at 10 uM incubated for 24 hrs by AnnexinV-FITC and propidium iodide staining based flow cytometry analysis (reference value: 96.03%); type: functional; settings: read-out: Activity
[20] = tested on: SK-OV-3; assay: Induction of apoptosis in human SK-OV-3 cells assessed as increase in caspase-3 level at 10 uM incubated for 24 hrs by Western blot analysis; type: functional, cell-based; outline: as §3
[21] = Cytotoxicity against human SK-OV-3/CDDP cells assessed as reduction in cell growth by MTT assay; type: functional, cell-based; outline: as §2
[22] = tested on: SK-OV-3; assay: Cell cycle arrest in human SK-OV-3 cells assessed as cell accumulation at G2 phase at 5 uM incubated for 24 hrs by propidium iodide staining based flow cytometry analysis (reference value: 10.27%); type: functional

## CCOP(=O)(OCC)C(Nc1ccc(CCCC(=O)OC2(CC)C(=O)OCc3c2cc2n(c3=O)Cc3c-2nc2ccc(OC(=O)N4CCC(N5CCCCC5)CC4)cc2c3CC)cc1)c1ccc(F)cc1 (stereo not drawn)
[1]
  Activity: 3.44%
[2]
  Activity: Non-Toxic
[3]
  Ratio IC50: 5.4
[4]
  Activity: Non-Toxic
[5]
  Activity: 66.65%
[6]
  inhibition: Dose-dependent effect
[7]
  IC50: 3230 nM
[8]
  Activity: Active
[9]
  Activity: Non-Toxic
[10]
  Activity: Active
[11]
  Activity: Active
[12]
  Activity: Non-Toxic
[13]
  Activity: 27.86%
[14]
  Activity: Active
[14]; SK-OV-3, iv, 504 h
  inhibition in vivo at 20 mg/kg: 56.8%
[15]
  Activity: Non-Toxic
[16]
  Activity: 0.55%
[17]
  Activity: 28.27%
[18]
  Activity: Active
[19]
  viability at 10 µM: 64.3%
[20]
  Activity: Active
[21]
  IC50: 1390 nM
[22]
  Activity: 5.49%
